In ChEMBL document CHEMBL3992519 (J Med Chem, 2017):
Calls of active or inactive are those of the source. The rule behind the calls is not given here.

Columns and labels:
[1] = Solubility of the compound in saline; assay type: physicochemical; settings: buffer
[2] = biological target: Kappa-type opioid receptor (Homo sapiens, UniProt P41145); experiment: Displacement of [3H]U69,593 from human kappa opioid receptor expressed in CHO cell membranes by micro-beta scintillation counting method
[3] = Solubility of the compound in water; assay type: physicochemical; settings: buffer
[4] = biological target: Delta-type opioid receptor (Homo sapiens, UniProt P41143); experiment: Displacement of [3H]DPDPE from human delta opioid receptor expressed in CHO cell membranes by micro-beta scintillation counting method
[5] = Selectivity index, ratio of IC50 for human OX2R expressed in CHOK1 cells to IC50 for human OX1R expressed in CHOK1 cells
[6] = biological target: T1, Orexin/Hypocretin receptor type 1 (Homo sapiens, UniProt O43613); experiment: Antagonist activity at human OX1R expressed in CHOK1 cells assessed as inhibition of orexin A-induced intracellular calcium level preincubated for 15 mins followed by orexin A addition by Fura-2-AM dye based fluorescence assay
T1 sequence (O43613 whole entry): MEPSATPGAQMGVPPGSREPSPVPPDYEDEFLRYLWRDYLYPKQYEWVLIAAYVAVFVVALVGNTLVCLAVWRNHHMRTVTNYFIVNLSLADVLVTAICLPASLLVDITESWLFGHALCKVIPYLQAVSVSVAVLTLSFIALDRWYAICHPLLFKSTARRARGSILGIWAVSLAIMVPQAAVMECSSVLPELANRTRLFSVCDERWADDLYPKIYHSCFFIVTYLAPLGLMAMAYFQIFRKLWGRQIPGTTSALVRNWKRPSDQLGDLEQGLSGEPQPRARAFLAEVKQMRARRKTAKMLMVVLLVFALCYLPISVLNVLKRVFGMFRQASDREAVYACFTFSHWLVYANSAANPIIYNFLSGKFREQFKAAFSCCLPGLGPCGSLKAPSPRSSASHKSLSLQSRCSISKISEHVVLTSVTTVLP

[7] = biological target: Mu-type opioid receptor (Homo sapiens, UniProt P35372); experiment: Displacement of [3H]DAMGO from human mu opioid receptor expressed in CHO cell membranes by micro-beta scintillation counting method
[8] = system: Mus musculus; experiment: Reduction in morphine dependence expression in ICR mouse assessed as inhibition of naloxone-precipitated jumping behavior at 10 mg/kg, ip administered 30 mins prior to first morphine injection each day for 5 days followed by naloxone challenge 2 hrs post last morphine dose measured over 60 mins; assay type: functional, organism-based
[9] = system: Mus musculus; experiment: Reduction in morphine dependence expression in ICR mouse assessed as inhibition of naloxone-precipitated body weight loss at 10 mg/kg, ip administered 30 mins prior to first morphine injection each day for 5 days followed by naloxone challenge 2 hrs post last morphine dose measured over 60 mins; assay type: functional, organism-based
[10] = system: Mus musculus; experiment: Reduction in morphine dependence expression in ICR mouse assessed as inhibition of naloxone-precipitated diarrhea at 10 mg/kg, ip administered 30 mins prior to first morphine injection each day for 5 days followed by naloxone challenge 2 hrs post last morphine dose measured over 60 mins; assay type: functional, organism-based
[11] = biological target: T2, Orexin receptor type 2 (Homo sapiens, UniProt O43614); experiment: Antagonist activity at human OX2R expressed in CHOK1 cells assessed as inhibition of orexin A-induced intracellular calcium level preincubated for 15 mins followed by orexin A addition by Fura-2-AM dye based fluorescence assay; assay type: cell-based; settings: for inhibition (INH): human
T2 sequence (O43614 whole entry): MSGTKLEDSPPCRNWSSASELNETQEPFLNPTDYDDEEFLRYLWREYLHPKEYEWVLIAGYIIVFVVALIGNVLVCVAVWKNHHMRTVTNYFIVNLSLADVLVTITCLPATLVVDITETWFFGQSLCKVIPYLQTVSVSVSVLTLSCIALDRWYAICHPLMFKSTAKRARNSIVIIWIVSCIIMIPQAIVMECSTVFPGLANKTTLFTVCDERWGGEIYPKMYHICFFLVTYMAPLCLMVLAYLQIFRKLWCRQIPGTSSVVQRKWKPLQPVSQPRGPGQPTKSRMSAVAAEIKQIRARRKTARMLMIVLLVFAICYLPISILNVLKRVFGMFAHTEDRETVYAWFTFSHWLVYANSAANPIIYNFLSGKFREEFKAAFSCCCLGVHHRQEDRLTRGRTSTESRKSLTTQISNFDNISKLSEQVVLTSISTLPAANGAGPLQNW
Procedure, shortened: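 CHO cells expressing human OX1R or OX2R; calcium transient assay. IC50 came from concentration-response curves in at least three independent assays, each run in triplicate. Ki was derived by the Cheng-Prusoff equation and reported as mean ± SEM. […] Some compounds were tested as HCl, MeSO3H or 2H2SO4 salts.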

[12] = biological target: T3, Orexin/Hypocretin receptor type 1 (Homo sapiens) (UniProt O43613)
T3 sequence (whole entry): T1 sequence (O43613 whole entry)

Mu-type opioid receptor, sequence (P35372 whole entry): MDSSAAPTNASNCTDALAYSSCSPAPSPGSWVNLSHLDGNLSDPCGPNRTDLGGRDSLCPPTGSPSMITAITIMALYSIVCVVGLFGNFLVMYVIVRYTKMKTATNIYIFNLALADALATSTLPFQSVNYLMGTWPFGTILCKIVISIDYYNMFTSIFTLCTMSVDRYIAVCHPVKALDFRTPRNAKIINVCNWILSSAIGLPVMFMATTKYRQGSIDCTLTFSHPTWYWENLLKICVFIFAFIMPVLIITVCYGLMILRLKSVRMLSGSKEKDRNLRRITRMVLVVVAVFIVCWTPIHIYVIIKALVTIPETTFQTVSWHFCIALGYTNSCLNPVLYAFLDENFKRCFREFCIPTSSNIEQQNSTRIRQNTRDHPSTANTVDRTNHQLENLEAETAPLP
Delta-type opioid receptor, sequence (P41143 whole entry): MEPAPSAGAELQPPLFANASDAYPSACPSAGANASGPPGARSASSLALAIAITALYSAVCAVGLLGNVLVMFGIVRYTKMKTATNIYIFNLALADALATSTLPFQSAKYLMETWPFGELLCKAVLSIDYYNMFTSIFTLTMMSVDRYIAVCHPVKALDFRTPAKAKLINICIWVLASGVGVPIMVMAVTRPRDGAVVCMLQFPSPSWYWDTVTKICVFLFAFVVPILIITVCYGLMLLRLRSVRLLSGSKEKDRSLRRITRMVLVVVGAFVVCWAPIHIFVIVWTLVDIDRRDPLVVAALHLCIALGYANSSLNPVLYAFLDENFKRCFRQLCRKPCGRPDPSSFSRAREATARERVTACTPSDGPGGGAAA
Kappa-type opioid receptor, sequence (P41145 whole entry): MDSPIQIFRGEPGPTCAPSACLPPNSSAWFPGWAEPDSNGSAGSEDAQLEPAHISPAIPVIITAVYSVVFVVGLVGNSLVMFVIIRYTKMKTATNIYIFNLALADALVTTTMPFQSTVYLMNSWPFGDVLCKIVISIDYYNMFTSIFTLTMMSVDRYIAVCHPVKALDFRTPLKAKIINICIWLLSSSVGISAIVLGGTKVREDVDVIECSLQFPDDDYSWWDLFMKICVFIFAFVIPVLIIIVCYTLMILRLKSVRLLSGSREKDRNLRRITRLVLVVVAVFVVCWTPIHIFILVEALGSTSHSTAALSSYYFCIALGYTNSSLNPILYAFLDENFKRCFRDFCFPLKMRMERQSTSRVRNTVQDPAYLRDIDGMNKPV

Structure (SMILES) | solubility [1] | Ki [2] | solubility [3] | Ki [4] | Ratio IC50 [5] | Ki [6] | Ki [7] | inhibition [8] | inhibition [9] | inhibition [10] | inhibition (INH) [11] | Ke [12] | Ki [11] | Ki ([11]; read-out: Ki)
COc1ccc2c3c1O[C@H]1[C@H](N(C)C(=O)/C=C/c4ccoc4)CC[C@@]4(O)[C@@H](C2)N(S(=O)(=O)c2ccc(N(C)C)cc2)CC[C@]314.Cl | Insoluble | > 1000 nM | Insoluble | > 1000 nM | <88.4 | 12.9 nM | > 1000 nM |  |  |  |  |  |  | 
COc1ccc2c3c1O[C@H]1[C@H](N(C)C(=O)/C=C/c4ccccn4)CC[C@@]4(O)[C@@H](C2)N(S(=O)(=O)c2ccccc2N(C)C)CC[C@]314 |  |  |  |  |  |  |  | Active | Active | Active |  |  |  | 
CN(C(=O)/C=C/c1ccoc1)[C@@H]1CC[C@@]2(O)[C@H]3Cc4ccc(O)c5c4[C@@]2(CCN3CC2CC2)[C@H]1O5.Cl [NALFURAFINE HYDROCHLORIDE] | Insoluble |  | Insoluble | 693 nM |  | 250 nM | 5.99 nM |  |  |  | Not Active |  |  | 
COc1ccc2c3c1O[C@H]1[C@H](N(C)C(=O)/C=C/c4ccoc4)CC[C@@]4(O)[C@@H](C2)N(C(=O)C2CC2)CC[C@]314 | Insoluble | > 1000 nM | Insoluble | > 1000 nM | <88.4 | 12 nM | > 1000 nM |  |  |  |  |  |  | 
CN(C(=O)/C=C/c1ccoc1)[C@@H]1CC[C@@]2(O)[C@H]3Cc4cccc5c4[C@@]2(CCN3CC2CC2)[C@H]1O5 |  |  |  |  |  | 1240 nM |  |  |  |  | Not Active |  |  | 
COc1ccc2c3c1O[C@H]1[C@H](N(C)C(=O)/C=C/c4ccoc4)CC[C@@]4(O)[C@@H](C2)N(CC2CC2)CC[C@]314 |  |  |  |  |  | 22.5 nM |  |  |  |  | Not Active |  |  | 
COc1ccc2c3c1O[C@H]1[C@H](N(C)C(=O)/C=C/c4ccoc4)CC[C@@]4(O)[C@@H](C2)N(S(=O)(=O)c2ccccc2[N+](=O)[O-])CC[C@]314 | Insoluble |  | Insoluble |  | <88.4 | 1.81 nM |  |  |  |  |  | 3.69 nM | Not Active | 
COc1ccc2c3c1O[C@H]1[C@H](N(C)C(=O)/C=C/c4ccoc4)CC[C@@]4(O)[C@@H](C2)N(C(=O)/C=C/c2ccccc2)CC[C@]314 | Insoluble | > 1000 nM | Insoluble | > 1000 nM | <88.4 | 14 nM | > 1000 nM |  |  |  |  |  |  | 
COc1ccc2c3c1O[C@H]1[C@H](N(C)C(=O)/C=C/c4ccoc4)CC[C@@]4(O)[C@@H](C2)N(C(=O)OC(C)(C)C)CC[C@]314 | Insoluble | 184 nM | Insoluble | > 1000 nM | <88.4 | 4.15 nM | > 1000 nM |  |  |  |  |  |  | 
COc1ccc2c3c1O[C@H]1[C@H](N(C)C(=O)/C=C/c4ccoc4)CC[C@@]4(O)[C@@H](C2)N(C(=O)c2ccc(C)cc2)CC[C@]314 | Insoluble |  | Insoluble |  | <88.4 | 14 nM |  |  |  |  |  |  |  | 725 nM
COc1ccc2c3c1O[C@H]1[C@H](N(C)C(=O)/C=C/c4ccoc4)CC[C@@]4(O)[C@@H](C2)N(S(=O)(=O)c2ccccc2)CC[C@]314 | Insoluble | > 1000 nM | Insoluble | > 1000 nM | <88.4 | 8.14 nM | > 1000 nM |  |  |  |  |  |  | 
COc1ccc2c3c1O[C@H]1[C@H](N(C)C(=O)/C=C/c4ccccn4)CC[C@@]4(O)[C@@H](C2)N(S(=O)(=O)c2ccccc2N(C)C)CC[C@]314.O=S(=O)(O)O.O=S(=O)(O)O |  | > 1000 nM |  | > 1000 nM |  |  | > 1000 nM |  |  |  |  |  |  | 
CN(C)c1ccc(S(=O)(=O)N2CC[C@]34c5c6ccc(O)c5O[C@H]3[C@H](N(C)C(=O)/C=C/c3ccoc3)CC[C@@]4(O)[C@H]2C6)cc1 |  | 200 nM |  | > 1000 nM |  |  | 971 nM |  |  |  |  |  |  | 
COc1ccc2c3c1O[C@H]1[C@H](N(C)C(=O)/C=C/c4ccoc4)CC[C@@]4(O)[C@@H](C2)N(S(=O)(=O)c2ccc(C(F)(F)F)cc2)CC[C@]314 | Insoluble |  | Insoluble |  | <88.4 | 12.6 nM |  |  |  |  |  |  |  | 
Cc1cc(NC(=O)Nc2ccc(N(C)C)cc2)c2cc(F)cc(F)c2n1.Cl.Cl | Insoluble | > 1000 nM | Insoluble | > 1000 nM | <88.4 | 18.9 nM | > 1000 nM |  |  |  |  |  |  | 2070 nM
